Source: PubChem
Hits are enriched below; roughly 2.3% of the tested compounds scored in any of these assays.
TRPC4 agonist: activators of mouse TRPC4 channel. Q9QUQ5. HEK293 TRPC4beta/mu-opioid, Fluo4 calcium fluorescence; active compounds read high. B-score at 10 µM. actives 0.49% (n = 310,000);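 active means B-score above 5 SD of library B-scores, and initial fluorescence ratio not above library mean plus 5 SD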;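 further: positive B-score marks a calcium rise read as TRPC4 activation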
Target sequence (Q9QUQ5 whole entry, looked up): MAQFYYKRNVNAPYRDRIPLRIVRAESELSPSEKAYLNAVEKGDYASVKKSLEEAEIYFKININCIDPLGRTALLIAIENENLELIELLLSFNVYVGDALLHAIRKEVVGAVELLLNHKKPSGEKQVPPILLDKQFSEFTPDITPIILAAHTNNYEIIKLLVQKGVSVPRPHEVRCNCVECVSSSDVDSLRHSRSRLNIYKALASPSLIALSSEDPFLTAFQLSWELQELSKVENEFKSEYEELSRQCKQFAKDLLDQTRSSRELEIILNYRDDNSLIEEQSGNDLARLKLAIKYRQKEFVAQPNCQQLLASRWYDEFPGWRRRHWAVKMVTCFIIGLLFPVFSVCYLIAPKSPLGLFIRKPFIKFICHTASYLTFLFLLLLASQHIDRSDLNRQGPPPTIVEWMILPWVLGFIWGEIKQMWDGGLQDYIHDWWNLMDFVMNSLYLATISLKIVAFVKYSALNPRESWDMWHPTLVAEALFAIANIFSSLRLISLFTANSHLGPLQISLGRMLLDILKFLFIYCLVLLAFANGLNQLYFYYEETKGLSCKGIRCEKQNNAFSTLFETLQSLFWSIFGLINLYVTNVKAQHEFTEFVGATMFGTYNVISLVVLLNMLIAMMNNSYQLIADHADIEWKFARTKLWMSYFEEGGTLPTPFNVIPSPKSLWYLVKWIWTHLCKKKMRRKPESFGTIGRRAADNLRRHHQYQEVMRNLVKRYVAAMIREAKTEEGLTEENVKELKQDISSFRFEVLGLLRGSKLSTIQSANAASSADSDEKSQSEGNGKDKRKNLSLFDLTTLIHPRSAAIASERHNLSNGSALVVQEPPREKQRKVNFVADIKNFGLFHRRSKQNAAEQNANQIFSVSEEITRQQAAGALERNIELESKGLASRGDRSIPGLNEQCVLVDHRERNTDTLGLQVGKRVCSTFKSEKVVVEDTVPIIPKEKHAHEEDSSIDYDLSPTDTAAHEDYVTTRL
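System: HEK293 cells stably co-expressing mouse TRPC4beta and mu-opioid receptor; Schedule: Fluo4 dye loading 45 min at room temperature, 110 s recording; Detection: Fluo4 fluorescence, kinetic; Evaluation: B-scored integrated calcium fluorescence ratio; Controls: buffer (low) and maximal DAMGO (high).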
TRPC6 inh: mouse TRPC6 channel inhibition | actives 1.1% (n = 310,000) | B-score at 10 µM | HEK293-TRPC6, membrane potential dye, ACh-evoked depolarization; active compounds read low | AID 2553 | Q61143;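 active means B-score under library mean minus 3 SD, initial fluorescence not abnormally high, positive integrated signal ratio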;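 further: B-score derived from integrated fluorescence ratio over the kinetic read; more negative B-score means stronger inhibition of depolarization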
TRPC4 PAM: TRPC4 (mouse) allosteric potentiation | Q9QUQ5 | AID 2227 | actives 0.42% (n = 310,000) | HEK293 TRPC4beta/mu-opioid, DAMGO EC20, Fluo-4 Ca2+ flux; active compounds read high | B-score at 10 µM;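 active means B-score of calcium response area above 5 SD of library B-scores, with initial fluorescence ratio within 5 SD of library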
TRPC4 inh: blocks the mouse TRPC4 cation channel; Q9QUQ5; HEK293 TRPC4beta/mu-opioid, DAMGO-evoked Fluo4 calcium flux; active compounds read low; B-score at 10 µM; actives 0.39% (n = 300,000); AID 2247;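 active means B-score over 3 SD under the library average, no early fluorescence shift, positive overall ratio signal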
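System: stable TRPC4beta/mu-opioid receptor HEK293 cells; Dosing: single-point compound dosing; Measured by: Fluo4 Ca2+ flux fluorescence; Read-out basis: per-well B score of integrated baseline-normalized Fluo4 ratio.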
TRPC6 activator: activates the mouse TRPC6 cation channel; HEK293-TRPC6 membrane potential dye fluorescence; active compounds read high; B-score at 10 µM; actives 0.13% (n = 310,000); AID 2550;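 active means B-score of the integrated fluorescence ratio above library mean plus 3 SD, and starting fluorescence ratio within library mean plus 5 SD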;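 further: higher score means more depolarization so channel activation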
TRPC4 sel inh 2: second check of whether TRPC6 inhibitors also affect mouse TRPC4; inhibition, % at 10 µM; HEK293 TRPC4/MOR, membrane potential dye fluorescence; channel activated by saturating DAMGO dose; actives 42% (n = 920); shares compounds with TRPC6 inh; AID 2776;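 active means compounds whose fluorescence signal differed from control wells by over 3 SD, either direction, in both duplicate plates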
TRPC4 spec: tests whether TRPC6 inhibitors also affect mouse TRPC4; shares compounds with TRPC6 inh; HEK293 TRPC4/mu-opioid, membrane potential fluorescence; activity change, negative = inhibition, % at 10 µM; actives 61% (n = 920);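 active means rise or fall in signal beyond 3 SD of buffer-only wells in both replicate plates, either sign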;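 further: integrated kinetic ratio of fluorescence range over baseline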
HEK293 MPD ctr 2-1: second counter-screen for TRPC6 inhibitors: parental HEK293 cells; shares compounds with TRPC6 inh; parental HEK293 membrane potential dye fluorescence; maximal acetylcholine challenge after compound addition; signal change vs control, % at 10 µM; actives 31% (n = 920); AID 2779;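 active means membrane potential signal moving either way by over 3 SD of the maximum-effect control, in both duplicate plates, meaning non-specific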
HEK293 MPD ctr-1: parental HEK293 nonspecific activity of TRPC6 inhibitors. shares compounds with TRPC6 inh. parental HEK293 membrane potential dye fluorescence. membrane potential signal change, % at 10 µM. actives 60% (n = 920);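 active means membrane potential signal shifting up or down by more than 3 SD of buffer-only wells, on both duplicate plates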
HEK293 MPD ctr-2: counter-screen for TRPC6 modulators: effect in parental HEK293 cells; membrane potential dye fluorescence; membrane potential signal change, % at 10 µM; actives 51% (n = 2,400); shares compounds with TRPC6 inh;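 active means membrane potential signal moves up or down beyond 5 SD from buffer-only wells, on both duplicate plates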
HEK293 MPD ctr 2-2: parental HEK293 nonspecific activity of TRPC6 modulators, second screen | shares compounds with TRPC6 inh | membrane potential dye fluorescence; after compound, maximal acetylcholine stimulation | inhibition, % at 10 µM | actives 14% (n = 2,400) | AID 488926;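 active means membrane potential signal drops by more than 5 SD from the mean control signal, in both duplicate plates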
TRPC4/MOR mod: mouse TRPC4 off-target activity of TRPC6 modulators. percent change from control (negative = decrease, positive = increase), % at 10 µM. actives 69% (n = 2,400). shares compounds with TRPC6 inh. HEK293 TRPC4/mu-opioid, membrane potential fluorescence. AID 488927;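 active means membrane potential signal moved up or down beyond 5 SD of buffer control wells, in both duplicate plates, actives on both sides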
TRPC4 ctr inh 2: second check of whether TRPC6 modulators also affect mouse TRPC4. shares compounds with TRPC6 inh. HEK293 TRPC4/mu-opioid, membrane potential dye fluorescence; stimulated with maximal-effect DAMGO. inhibition, % at 10 µM. actives 55% (n = 2,400). AID 488928;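 active means drop in membrane potential signal beyond 5 SD of the control wells in both duplicate plates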;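 further: TRPC4 counter screen for TRPC6 hits run under conditions tuned for TRPC6 not TRPC4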
TRPC6 block conf: confirmation of mouse TRPC6 inhibitors | inhibition, % at 10 µM | actives 43% (n = 3,300) | shares compounds with TRPC6 inh | HEK293-TRPC6, membrane potential dye, ACh-evoked depolarization;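 active means fluorescence ratio falls more than 5 SD below the full-stimulation control mean, in both duplicate runs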;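 further: integrated fluorescence ratio of peak minus minimum over baseline after agonist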
TRPC6 act confirm: confirmation of mouse TRPC6 activators; activation, % at 10 µM; actives 11% (n = 2,800); HEK293-TRPC6 membrane potential dye fluorescence, FDSS; shares compounds with TRPC6 inh;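 active means ratio signal rise beyond 5 SD above unstimulated control wells' mean, seen in both duplicate runs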
Large screens that a line does not name were inactive (follow-up assays come after a bar, where shown).

CN(C)CC1CCCCC1OC(=O)Cc1ccc(Cl)c([N+](=O)[O-])c1 (centres undefined)	none
Cc1nc2ccc(Cl)cc2c(-c2ccccc2)c1C(=O)O	none
c1ccc2c(c1)CC1CNCc3cccc(c31)S2 (centres undefined)	TRPC6 inh -7.1 | TRPC4 sel inh 2 62% | TRPC4 spec inactive | HEK293 MPD ctr 2-1 inactive | HEK293 MPD ctr-1 inactive | TRPC6 block conf 66% | TRPC6 act confirm inactive
C[N+]12CCC(CC1)C(OC(=O)C(O)(c1ccccc1)c1ccccc1)C2 (centres undefined)	TRPC6 inh -8.8 | TRPC4 sel inh 2 inactive | TRPC4 spec inactive | HEK293 MPD ctr 2-1 8.0% | HEK293 MPD ctr-1 inactive | TRPC6 block conf 81% | TRPC6 act confirm inactive
C[n+]1c(-c2ccccc2)cc(-c2ccc(Cl)cc2)cc1-c1ccccc1	none
C[N+]1(C)C2CCC1CC(OC(=O)c1ccccc1)C2 (centres undefined)	none
O=P(O)(Oc1ccccc1)OC(c1ccccc1)C(F)(F)C(F)(F)F (centres undefined)	none
CCOc1ccccc1CNCCc1ccc2c(c1)OCO2	none
Cc1[nH]c2ccccc2c1CCN	none
C[N+](C)(C)CC#CCN1CCCC1=O	TRPC4 agonist 86, TRPC6 inh -5.9 | HEK293 MPD ctr-2 103% | HEK293 MPD ctr 2-2 60% | TRPC4/MOR mod 45% | TRPC4 ctr inh 2 inactive | TRPC6 block conf 78%
Cc1ccc(-c2cc(-c3ccccc3)cc(-c3ccccc3)[n+]2-c2ccccc2)cc1	TRPC6 inh -9.6, TRPC4 PAM 33 | TRPC4 sel inh 2 54% | TRPC4 spec 14% | HEK293 MPD ctr 2-1 inactive | HEK293 MPD ctr-1 8.2% | TRPC6 block conf 96% | TRPC6 act confirm inactive
CN1CCc2nc3sc(C#N)c(N)c3c(-c3cccs3)c2C1	TRPC6 inh -9.2 | HEK293 MPD ctr-2 -192% | HEK293 MPD ctr 2-2 inactive | TRPC4/MOR mod -32% | TRPC4 ctr inh 2 34% | TRPC6 block conf inactive | TRPC6 act confirm inactive
CN1CCC(N(C)c2nc(-c3ccc([N+](=O)[O-])cc3)nc3ccccc23)CC1	TRPC6 inh -11 | HEK293 MPD ctr-2 -296% | HEK293 MPD ctr 2-2 69% | TRPC4/MOR mod -56% | TRPC4 ctr inh 2 57% | TRPC6 block conf 68% | TRPC6 act confirm inactive
CC[C@H]1CN2CC[C@@]3(C(=O)Nc4ccccc43)[C@@H]2C[C@@H]1/C(=C\OC)C(=O)OC	none
Cc1ccc(-c2cc(-c3ccc(C)cc3)[n+](C)o2)cc1	none
Cc1ccc(-c2cc(-c3ccc(C)cc3)[n+](-c3ccccc3)c(-c3ccc(C)cc3)c2)cc1	TRPC4 agonist 82, TRPC6 inh -8.7 | TRPC4 sel inh 2 41% | TRPC4 spec 3.5% | HEK293 MPD ctr 2-1 inactive | HEK293 MPD ctr-1 6.0% | TRPC6 block conf 101% | TRPC6 act confirm inactive
C=C1[C@@H](OC(C)=O)[C@]23C[C@@H]1[C@@H](OC(C)=O)CC2[C@]12C4C[C@H]3[C@H]1N(CC)C[C@]4(C)CC[C@@H]2O (some centres undefined)	none
CN1[C@@H]2CC[C@H]1CC(OC(=O)C(CO)c1ccccc1)C2 (some centres undefined)	TRPC6 inh -6.9 | TRPC4 sel inh 2 inactive | TRPC4 spec inactive | HEK293 MPD ctr 2-1 -18% | HEK293 MPD ctr-1 inactive | TRPC6 block conf 101% | TRPC6 act confirm inactive
CCC(CO)(C(=O)OC1C[N+]2(C)CCC1CC2)c1ccccc1 (centres undefined)	TRPC6 inh -11 | TRPC4 sel inh 2 inactive | TRPC4 spec inactive | HEK293 MPD ctr 2-1 -30% | HEK293 MPD ctr-1 inactive | TRPC6 block conf 97% | TRPC6 act confirm inactive
CN1CCc2nc(N)c(C#N)c(-c3ccccc3)c2C1	none
C[N+]1(C)C2CCC1CC(OC(=O)C(CO)c1ccccc1)C2 (centres undefined)	TRPC6 inh -8.5 | TRPC4 sel inh 2 inactive | TRPC4 spec inactive | HEK293 MPD ctr 2-1 -32% | HEK293 MPD ctr-1 inactive | TRPC6 block conf 102% | TRPC6 act confirm inactive
C[N+]12CCC(CC1)C(C(O)(c1cccc(Cl)c1)c1cccc(Cl)c1)C2 (centres undefined)	none
CCOc1ccccc1CN1C2CCC1CC(c1ccc(C)cc1)C2 (centres undefined)	TRPC6 activator 16 | HEK293 MPD ctr-2 265% | HEK293 MPD ctr 2-2 inactive | TRPC4/MOR mod 69% | TRPC4 ctr inh 2 58% | TRPC6 block conf inactive | TRPC6 act confirm 108%
Cc1nc(SCc2c(Cl)cccc2Cl)nc(OC(=O)N(C)C)c1C	none
CCOc1cc2c(cc1OCC)-n1cccc1C(c1cccc([N+](=O)[O-])c1)NC2 (centres undefined)	none
C#CC[N+]1(C)[C@@H]2CC(OC(=O)C(CO)c3ccccc3)C[C@H]1C(O)C2 (some centres undefined)	TRPC6 inh -9.9 | TRPC4 sel inh 2 inactive | TRPC4 spec inactive | HEK293 MPD ctr 2-1 1.5% | HEK293 MPD ctr-1 inactive | TRPC6 block conf 87% | TRPC6 act confirm inactive
